Source: ChEMBL document CHEMBL1221284, “Development of 2-pyrrolidinyl-N-methyl pyrimidones as potent and orally bioavailable HIV integrase inhibitors” (Bioorg Med Chem Lett, 2010)

How the values were obtained:
[1] = test system: Human immunodeficiency virus 1; test: Antiviral activity against HIV1 3B infected in human MT4 cells assessed as inhibition of viral infections in presence of 50 % normal human serum; assay type: functional; conditions: Human immunodeficiency virus 1, 3B, read-out: CIC95
How it was run: (§1)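 Spread assay measuring inhibition of HIV-1 IIIb infection spread in MT-4 T-lymphoid cell culture. The medium held 10% fetal bovine serum for line 3 and 50% normal human serum for line 4. The readout is the 95% inhibitory concentration (CIC95).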

[2] = Terminal phase half life in rat at 3 mg/kg, po and 3 mg/kg, iv; assay type: ADME, organism-based; conditions: in vivo, read-out: beta t1/2 (converted)
How it was run: (§2)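 The iv dose was given in DMSO/PEG400/H2O (20–40–40%) and the oral dose in 1% methylcellulose. Terminal-phase plasma half-life was taken from the iv administration and AUC from the oral administration.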

[3] = Oral bioavailability in rat at 3 mg/kg; assay type: ADME, organism-based; conditions: in vivo; how it was run: as §2
[4] = AUC in rat at 3 mg/kg, po and 3 mg/kg, iv; assay type: ADME, organism-based; conditions: plasma; how it was run: as §2
[5] = test system: Human immunodeficiency virus 1; test: Antiviral activity against HIV1 3B infected in human MT4 cells assessed as inhibition of viral infections in presence of 10% fetal bovine serum; assay type: functional; conditions: Human immunodeficiency virus 1, 3B, read-out: CIC95; how it was run: as §1
[6] = target: Human immunodeficiency virus type 1 integrase (Human immunodeficiency virus 1, UniProt Q7ZJM1); test: Inhibition of HIV 1 recombinant integrase
Human immunodeficiency virus type 1 integrase, sequence (Q7ZJM1 whole entry): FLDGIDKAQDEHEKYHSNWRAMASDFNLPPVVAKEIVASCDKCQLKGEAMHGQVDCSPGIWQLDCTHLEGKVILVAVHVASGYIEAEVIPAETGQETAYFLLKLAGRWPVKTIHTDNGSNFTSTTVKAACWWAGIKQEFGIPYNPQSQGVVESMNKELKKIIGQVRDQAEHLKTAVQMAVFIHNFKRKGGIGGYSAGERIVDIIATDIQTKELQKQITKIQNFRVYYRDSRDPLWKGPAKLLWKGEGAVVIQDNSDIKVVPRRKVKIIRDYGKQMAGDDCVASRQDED
How it was run: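 Recombinant HIV-1 integrase was pre-assembled on immobilized oligonucleotides. Inhibitor was added after assembly and washing. IC50 is the inhibitor concentration that reduces integrase activity by 50%.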

[7] = Plasma clearance in rat at 3 mg/kg, po and 3 mg/kg, iv; assay type: ADME, organism-based; how it was run: as §2
[8] = Metabolic stability in rat liver microsomes assessed as oxidation rate after 1 hr in presence of NADPH; assay type: ADME, Microsome
How it was run: (§3)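 Rat liver microsomes (1 mg/mL) were incubated with test compound for 1 h. The cofactor was UDPGA for glucuronidation and NADPH for oxidation. Substrate loss was measured by LC/MS/MS and expressed as % of initial remaining.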

[9] = Metabolic stability in rat liver microsomes assessed as glucuronidation rate after 1 hr in presence of UDPGA; assay type: ADME, Microsome; how it was run: as §3
[10] = test system: Human immunodeficiency virus 1; test: Antiviral activity against HIV1 harboring integrase T66I and M154I double mutant relative to wild type; assay type: functional
[11] = test system: Human immunodeficiency virus 1; test: Antiviral activity against HIV1 harboring integrase N155S mutant relative to wild type; assay type: functional
[12] = test system: Human immunodeficiency virus 1; test: Antiviral activity against HIV1 harboring integrase T66/L74M and V151L double mutant relative to wild type; assay type: functional
[13] = test system: Human immunodeficiency virus 1; test: Antiviral activity against HIV1 harboring integrase T66I and S153Y double mutant relative to wild type; assay type: functional
[14] = organism: Homo sapiens; test: Plasma protein binding in human; conditions: read-out: PPB (converted)
[15] = test system: Human immunodeficiency virus 1; test: Antiviral activity against HIV1 harboring integrase T125K and […] double mutant relative to wild type; assay type: functional
[16] = Plasma protein binding in rat; assay type: ADME, cell-free; conditions: read-out: PPB (converted)
[17] = AUC in dog at 1 mg/kg, iv and 2 mg/kg, po; conditions: plasma
[18] = Oral bioavailability in dog at 1 mg/kg; assay type: ADME, organism-based, Canis lupus familiaris; conditions: in vivo; how it was run: as §2
[19] = Terminal phase half life in dog at 1 mg/kg, iv and 2 mg/kg, po; conditions: in vivo, read-out: beta t1/2 (converted)
[20] = test system: Human immunodeficiency virus 1; test: Antiviral activity against HIV1 harboring integrase F121Y mutant relative to wild type
[21] = test system: Human immunodeficiency virus 1; test: Antiviral activity against HIV1 harboring integrase V151I mutant relative to wild type; assay type: functional
[22] = test system: Human immunodeficiency virus 1; test: Antiviral activity against HIV1 harboring integrase T125K mutant relative to wild type; assay type: functional
[23] = test system: Human immunodeficiency virus 1; test: Antiviral activity against HIV1 harboring integrase T66I mutant relative to wild type; assay type: functional

Compound: Cn1c([C@@H]2C[C@H](F)CN2C(=O)c2cnccn2)nc(C(=O)NCc2ccc(F)cc2)c(O)c1=O
- IC95 [1]: 16 nM
- half-life [2]: 0.2 h
- bioavailability [3]: 18%
- AUC [4]: 2.3 µM·h
- IC95 [5]: 16 nM
- IC50 [6]: 10 nM
- clearance [7]: 77 mL/min/kg

Compound: CN(C)S(=O)(=O)N1C[C@@H](F)C[C@H]1c1nc(C(=O)NCc2ccc(F)cc2)c(O)c(=O)n1C
- IC95 [1]: 125 nM
- bioavailability [3]: 16%
- IC95 [5]: 31 nM
- IC50 [6]: 9 nM
- clearance [7]: 64 mL/min/kg

Compound: CC(=O)N1C[C@@H](F)C[C@H]1c1nc(C(=O)NCc2ccc(F)cc2)c(O)c(=O)n1C
- remaining at 1 h [8]: 40%
- IC95 [1]: 17 nM
- half-life [2]: 0.3 h
- bioavailability [3]: 31%
- remaining at 1 h [9]: 43%
- Ratio IC50 [10]: 2
- AUC [4]: 1.2 µM·h
- Ratio IC50 [11]: 15
- Ratio IC50 [12]: 10
- IC95 [5]: 14 nM
- Ratio IC50 [13]: 5
- IC50 [6]: 15 nM
- fraction unbound [14]: 0.21
- Ratio IC50 [15]: 15
- clearance [7]: 64 mL/min/kg
- fraction unbound [16]: 0.37

Compound: COC(=O)N1C[C@@H](F)C[C@H]1c1nc(C(=O)NCc2ccc(C)c(Cl)c2)c(O)c(=O)n1C
- IC95 [1]: 63 nM
- half-life [2]: 7.4 h
- bioavailability [3]: 10%
- AUC [4]: 1.2 µM·h
- IC95 [5]: 16 nM
- IC50 [6]: 20 nM
- clearance [7]: 9.9 mL/min/kg

Compound: CN1C[C@@H](F)C[C@H]1c1nc(C(=O)NCc2ccc(F)cc2)c(O)c(=O)n1C
- AUC [17]: 23.1 µM·h
- IC95 [1]: 125 nM
- AUC [4]: 4.5 µM·h
- IC95 [5]: 63 nM
- bioavailability [18]: 116%
- IC50 [6]: 23 nM
- half-life [19]: 3.7 h
- clearance [7]: 21 mL/min/kg

Compound: Cn1c([C@@H]2C[C@H](F)CN2C2CC2)nc(C(=O)NCc2ccc(F)cc2)c(O)c1=O
- IC95 [1]: 250 nM
- IC95 [5]: 63 nM
- IC50 [6]: 20 nM

Compound: Cn1c([C@@H]2C[C@H](F)CN2S(C)(=O)=O)nc(C(=O)NCc2ccc(F)cc2)c(O)c1=O
- IC95 [1]: 125 nM
- IC95 [5]: 31 nM
- IC50 [6]: 15 nM

Compound: Cn1c([C@@H]2C[C@H](F)CN2Cc2ccon2)nc(C(=O)NCc2ccc(F)cc2)c(O)c1=O
- IC95 [1]: 625 nM
- IC95 [5]: 156 nM
- IC50 [6]: 10 nM

Compound: CC(=O)N1C[C@@H](F)C[C@H]1c1nc(C(=O)NCc2ccc(F)c(C)c2)c(O)c(=O)n1C
- IC95 [1]: 31 nM
- half-life [2]: 1.4 h
- bioavailability [3]: 17%
- AUC [4]: 0.5 µM·h
- IC95 [5]: 16 nM
- IC50 [6]: 27 nM
- clearance [7]: 39 mL/min/kg

Compound: CC(=O)N1C[C@@H](F)C[C@H]1c1nc(C(=O)NCc2ccc(F)c(Cl)c2)c(O)c(=O)n1C
- AUC [17]: 2.8 µM·h
- IC95 [1]: 17 nM
- half-life [2]: 0.7 h
- bioavailability [3]: 20%
- Ratio IC50 [20]: 4
- Ratio IC50 [21]: 1
- Ratio IC50 [10]: 3
- AUC [4]: 0.5 µM·h
- Ratio IC50 [22]: 1
- Ratio IC50 [11]: 31
- Ratio IC50 [12]: 31
- IC95 [5]: 3 nM
- Ratio IC50 [13]: 3
- bioavailability [18]: 34%
- Ratio IC50 [23]: 2
- IC50 [6]: 24 nM
- half-life [19]: 7.1 h
- Ratio IC50 [15]: 17
- clearance [7]: 43 mL/min/kg

Compound: CN(C)C(=O)C(=O)N1C[C@@H](F)C[C@H]1c1nc(C(=O)NCc2ccc(F)cc2)c(O)c(=O)n1C
- IC95 [1]: 16 nM
- half-life [2]: 1.6 h
- bioavailability [3]: 19%
- AUC [4]: 0.2 µM·h
- IC95 [5]: 16 nM
- IC50 [6]: 21 nM
- clearance [7]: 138 mL/min/kg

Compound: COC(=O)N1C[C@@H](F)C[C@H]1c1nc(C(=O)NCc2ccc(F)cc2)c(O)c(=O)n1C
- IC95 [1]: 63 nM
- half-life [2]: 0.6 h
- bioavailability [3]: 44%
- AUC [4]: 1.2 µM·h
- IC95 [5]: 31 nM
- IC50 [6]: 10 nM
- clearance [7]: 46 mL/min/kg

Compound: CC(=O)N1C[C@@H](F)C[C@H]1c1nc(C(=O)NCc2ccc(C)c(Cl)c2)c(O)c(=O)n1C
- AUC [17]: 6.4 µM·h
- IC95 [1]: 46 nM
- half-life [2]: 3 h
- bioavailability [3]: 94%
- Ratio IC50 [20]: 1.5
- Ratio IC50 [21]: 1
- Ratio IC50 [10]: 0.8
- AUC [4]: 3.7 µM·h
- Ratio IC50 [22]: 1
- Ratio IC50 [11]: 8
- Ratio IC50 [12]: 2.5
- IC95 [5]: 5 nM
- Ratio IC50 [13]: 0.8
- bioavailability [18]: 80%
- Ratio IC50 [23]: 1
- IC50 [6]: 32 nM
- half-life [19]: 1.2 h
- fraction unbound [14]: 0.022
- Ratio IC50 [15]: 3.5
- clearance [7]: 29 mL/min/kg

Compound: CN(C)C(=O)N1C[C@@H](F)C[C@H]1c1nc(C(=O)NCc2ccc(F)cc2)c(O)c(=O)n1C
- IC95 [1]: 125 nM
- IC95 [5]: 125 nM
- IC50 [6]: 10 nM

Compound: COC(=O)N1C[C@@H](F)C[C@H]1c1nc(C(=O)NCc2ccc(F)c(Cl)c2)c(O)c(=O)n1C
- IC95 [1]: 31 nM
- half-life [2]: 1.5 h
- bioavailability [3]: 25%
- AUC [4]: 1.3 µM·h
- IC95 [5]: 16 nM
- IC50 [6]: 19 nM
- clearance [7]: 21 mL/min/kg
